Compound activity (PubChem)
HSF1 activator = increases HSF-1 driven luciferase reporter signal; AID 504408; activation, % at 9 µM; hit rate 1.7% among 300,000; NIH3T3-HGL HSF-1 luciferase reporter, MG132, 8 h; 100% = twice DMSO control signal;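 active = mean replicate activation of at least 50% with a set share of replicates each reaching 50%; inconclusive = only one of those two conditions met; inactive = mean below 50% and too few replicates reaching it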;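 also: 0% = median of the neutral control wells and 100% = twice that signal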
HSF1 inhib = HSF1 inhibition; NIH3T3-HGL HSE-luciferase, MG132-induced, luminescence 8 h; hits give low values; activity change, negative = inhibition, % at 7.5 µM (by protocol); hit rate 0.77% among 300,000;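 active = more than half of replicate wells show activity change below -50%, luminescence cut by over half; inconclusive = some wells, but at most half, below -50%; inactive = no replicate well below -50%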;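 also: luciferase reports HSF-1 transcriptional activity via heat shock element; 0% = median of DMSO wells and -100% = zero luminescence signal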
T cruzi inh = blocks replication of Trypanosoma cruzi. T. cruzi beta-gal in NIH3T3, luminescence, 90 h. inhibition, % (concentration not given with the values). hit rate 1.4% among 300,000. AID 1885;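 active = mean inhibition across valid replicates above about 55%, limit read from the data; inconclusive = mean below that limit but half or more replicates reach it; inactive = mean below it, under half of replicates reach it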;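 also: signal also drops with host cell toxicity which is not excluded here; 0% = plate median of DMSO wells and 100% = zero luminescence signal; higher percent means less beta-gal luminescence so fewer parasites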
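assay system = mouse NIH/3T3 fibroblasts infected with β-gal-expressing T. cruzi Tulahuen C4 | input = 5,000 NIH/3T3 host cells per well | buffer or medium = DMEM plus 2% FBS | timing = 3 h host attachment, then at least 90 h co-culture | measured by = GalScreen luminescence, 60 min | evaluation = luminescence reflecting intracellular parasite burden, expressed as percent inhibition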
697 NFkB inh = lowers PMA/ionomycin-induced NF-kB signal in 697 B cells; hit rate 0.33% among 330,000; 697 B-cell NF-kB luciferase reporter, 16 h; AID 435022; inhibition, % at 4 µM; in the data active = inhibition above about 35%
Jurkat NFkB inh = inhibitors of the PMA/ionomycin-induced NF-kB reporter in Jurkat cells. hit rate 0.53% among 330,000. inhibition, % at 4 µM. PMA/ionomycin-induced NF-kB luciferase reporter, luminescence. AID 435003; in the data active = inhibition above about 50%
GPR7 antagonist = human neuropeptides B/W receptor 1 antagonism; P48145; inhibition, % at 4.4 µM; AID 1861; hit rate 1.1% among 290,000; GPR7-expressing cells, fluorescence antagonist assay; in the data active = inhibition above about 16%, passing the limit was not always enough;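 also: cells stimulated with the agonist NPW; 0% = agonist with vehicle and 100% = vehicle without agonist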
Target sequence (P48145 whole entry, looked up): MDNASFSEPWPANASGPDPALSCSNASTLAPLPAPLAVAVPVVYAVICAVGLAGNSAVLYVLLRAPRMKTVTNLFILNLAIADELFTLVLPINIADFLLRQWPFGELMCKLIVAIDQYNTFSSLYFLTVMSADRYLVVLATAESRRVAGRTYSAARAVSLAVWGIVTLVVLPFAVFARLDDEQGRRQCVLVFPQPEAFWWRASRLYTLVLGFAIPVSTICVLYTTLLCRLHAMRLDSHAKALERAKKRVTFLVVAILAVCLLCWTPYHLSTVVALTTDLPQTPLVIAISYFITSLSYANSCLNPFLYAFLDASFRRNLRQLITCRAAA
Starred values were filed as active, the others as inactive; ? = inconclusive; nt = no result given. A selection: hits, their analogues and other compounds. The true share with any hit is near 4.8%.

SMILES | HSF1 activator | HSF1 inhib | T cruzi inh | 697 NFkB inh | Jurkat NFkB inh | GPR7 antagonist
O=C(NCCc1cn2ccccc2n1)C1CCCCC1 | -9 | -5 | -12 | -6 | -12 | 19*
Brc1ccc(/C=N/Nc2nc3ccccc3o2)cc1 | 63* | 20 | -24 | -105 | -93 | -6
Nc1ccc(C23CC4CC(CC(O)(C4)C2)C3)cc1 | -80 | -78* | 1 | -20 | -2 | -2
O=C(CCNS(=O)(=O)c1ccc(Br)s1)NCc1ccc2c(c1)OCO2 | 11 | -3 | 3 | 11 | 12 | -2
S=C(c1ccc(-c2ccc(Cl)c(Cl)c2)o1)N1CCOCC1 | 59* | 37 | 6 | -67 | -51 | -3
Nc1c(C(=O)c2ccccc2)sc2snc(SCC(=O)c3ccccc3)c12 | 111* | 51 | -16 | -29 | -9 | -2
Cc1ccc(NC(=O)CN(C)CC(=O)N(CC(C)C)c2c(N)n(CC(C)C)c(=O)[nH]c2=O)c(C)c1 | nt | nt | nt | 13 | 4 | nt
O=C(COc1ccccc1Cl)N1CCc2ccccc2C1 | 16 | 11 | 8 | -17 | -4 | 0
CC(=O)Nc1cc[n+](C(C)C(=O)c2ccccc2)cc1 (stereo not drawn) | -76 | -68* | -8 | -29 | 7 | -11
O/C(=C\c1nc2ccccc2[nH]1)c1cccs1 | 60* | 50 | 4 | -74 | -50 | 5
Oc1ccc(N=Nc2ccc3c(c2)OCCO3)c2cccnc12 | -14 | -3 | 83* | -119 | 32 | -6
COc1ccccc1CCc1nnc(CCC(=O)NC(C)Cc2cccnc2)o1 (stereo not drawn) | 16 | -15 | -50 | -11 | -5 | -5
CCc1ccc(/C=N/NC(=O)c2c[nH]c3ccccc23)s1 | 58* | 25 | 14 | -198 | -149 | 1
Cc1cc(Cl)ccc1OCc1nnc2n1CCCCC2 | -3 | -6 | -16 | 19 | -6 | 4
CCn1c(-c2ccc(F)cc2)cnc1SCC(=O)N1CCc2ccccc21 | 70* | 41 | -6 | -47 | -18 | 3
O=C(CN1C(=O)C2C3C=CC(C3)C2C1=O)OCC(=O)c1ccc(Br)cc1 (stereo not drawn) | -66 | -60* | -21 | 14 | -26 | 14
O=C(CCC1CCCN(c2ncccn2)C1)NCc1ccccc1F (stereo not drawn) | 15 | -2 | 9 | 12 | -11 | -4
Cc1c(-c2nc(N)nc(Nc3ccccc3)n2)oc2ccccc12 | 76* | 38 | 36 | -202 | -133 | -10
CN(CCO)c1cnccn1 | 4 | -10 | 0 | 4 | 1 | -3
Cc1ccccc1NC(=O)CSc1nnc(NC(=O)C2CC2)s1 | -5 | 0 | -1 | 9 | 9 | -13
Nc1nc2c(ncn2CCC(CO)CO)c(=O)[nH]1 | 6 | -1 | -21 | 8 | 4 | nt
O=C(c1ccc(NS(=O)(=O)c2ccc3[nH]c(=O)[nH]c3c2)cc1)N1CCN(c2ccccc2)CC1 | nt | nt | nt | 16 | -3 | nt
O=C1CCCS(=O)(=O)c2ccccc21 | 21 | -4 | -1 | 10 | 7 | 7
COC(=O)c1ccccc1Nc1ccnc(Cl)n1 | 3 | -3 | -7 | 5 | 5 | nt
O=C(Nc1ccc2ccccc2n1)c1ccc(Cl)cc1 | 60* | 31 | 12 | -187 | -125 | -3
SMILES | HSF1 activator | HSF1 inhib | T cruzi inh | 697 NFkB inh | Jurkat NFkB inh | GPR7 antagonist
Cc1ccc2nc(C3CCCCC3)[nH]c2c1 | 12 | 10 | -7 | -95 | -82 | -1
CC1(C)CC(NC(=O)c2ccccc2)CC(C)(C)N1 | 1 | 0 | -1 | 0 | 7 | -18
COc1ccc(C(CCN2CCCC(C)C2)c2c(OC)cc(OC)c3c2OC(=O)CC3c2cc(OC)c(OC)c(OC)c2)cc1 (stereo not drawn) | 5 | 2 | 13 | 13 | 9 | nt
Cc1ccc(COc2ccc3c(c2)OCO3)cc1 | 59* | 51 | -8 | -156 | -111 | -12
CCOc1ccc(S(=O)(=O)N2CCCC(C(=O)NCC3CCCO3)C2)cc1Cl (stereo not drawn) | -7 | 0 | -10 | 4 | 2 | nt
C(#Cc1ccccc1)C[N+]1(CC#Cc2ccccc2)CCCCC1 | -13 | -10 | 66* | -40 | 25 | -4
COc1ccc(CCNC(=O)c2ccc(-c3cccc([N+](=O)[O-])c3)o2)cc1OC | -1 | 2 | 30 | 4 | 10 | -5
Cc1ccc(C(=O)O/N=C/c2c(N3CCOCC3)n(C)c3ccccc23)cc1 | 2 | -5 | 56* | 32 | 26 | 0
CN(C)c1cccc(C(=O)N/N=C/c2ccsc2)c1 | -8 | 1 | 2 | -65 | -37 | -10
COc1ccc(/C=C2\N=C(c3ccccc3)N(c3ccc(C(=O)O)cc3)C2=O)cc1OC | -18 | -2 | 12 | -4 | 7 | -15
O=C1CCCc2nc3c(cc21)C(O)Oc1ccccc1-3 (stereo not drawn) | 0 | -6 | -21 | -7 | -7 | -4
CC(Oc1ccc(Br)cc1)C(=O)Nc1nc(-c2ccccn2)cs1 (stereo not drawn) | 10 | 14 | 69* | 1 | 4 | 1
CCOC(=O)Nc1ccc2c(c1)N(C(=O)CN(CC)CC)c1ccccc1C=C2 | 74* | 58 | -6 | 16 | -5 | 16
Cc1c(Cl)cccc1NC(=O)CN1CCC(C(O)(c2ccccc2)c2ccccc2)CC1 | 21 | 12 | 62* | 6 | 19 | -11
CCN(Cc1ccccc1)C(c1cccs1)c1nnnn1C1CCCCC1 (stereo not drawn) | ? | 13 | 56* | 4 | 6 | -1
Cc1nc(C(=O)N2CCc3c([nH]c4ccccc34)C2c2ccccn2)cs1 (stereo not drawn) | 9 | -3 | 2 | 4 | 19 | -11
COc1cc(OC)c(OC)cc1CN1CCCC(C(=O)c2ccccc2SC)C1 (stereo not drawn) | -8 | -8 | 56* | -7 | 7 | -6
CC(=O)c1cccc(NC(=O)c2ccc([N+](=O)[O-])o2)c1 | 55* | 45 | 21 | 6 | 14 | nt
NC(=O)CCC(C(=O)O)N1C(=O)c2ccc(O)cc2C1=O (stereo not drawn) | -63 | -54* | -9 | 8 | -9 | -11
CCn1ncc(/C=C/C(=O)c2ccccc2)c1C | 53* | 26 | 6 | -90 | -41 | 0
Cc1cccc(OC(C)C(=O)Nc2ccccc2C(=O)N2CCCCC2)c1 (stereo not drawn) | 14 | 6 | -2 | -10 | 2 | -8
COc1ccc(CCNC(=O)Nc2cccc([N+](=O)[O-])c2)cc1OC | 71* | 26 | -3 | 9 | -6 | 4
CCOc1ccc(C(=O)N2CCc3ccccc32)cc1 | 30 | 14 | -9 | -78 | -66 | -14
